High-throughput results deposited in PubChem by several laboratories.
UCH37 DUB inh – human UCH37 deubiquitinating enzyme inhibition | Q9Y5K5 | purified proteasome/UCH37, Ub-AMC cleavage fluorescence | inhibition, % (test concentration not listed) | hit rate 0.33% among 330,000;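 active = mean inhibition over replicate wells above about 20%, limit read from the data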;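 also: 0% = compound-free wells with enzyme and 100% = wells lacking proteasome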
Target sequence (Q9Y5K5 whole entry, looked up): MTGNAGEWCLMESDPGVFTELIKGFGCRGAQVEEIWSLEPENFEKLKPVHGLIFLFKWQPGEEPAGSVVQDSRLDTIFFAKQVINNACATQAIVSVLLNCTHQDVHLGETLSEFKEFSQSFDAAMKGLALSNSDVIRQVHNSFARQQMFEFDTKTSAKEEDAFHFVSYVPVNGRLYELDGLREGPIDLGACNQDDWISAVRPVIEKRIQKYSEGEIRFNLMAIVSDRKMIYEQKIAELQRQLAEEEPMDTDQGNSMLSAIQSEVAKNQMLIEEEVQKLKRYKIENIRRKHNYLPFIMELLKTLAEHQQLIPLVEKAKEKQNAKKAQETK
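system = Proteasome-associated human UCH37 deubiquitinase | amount = 0.15 nM proteasome as dispensed | medium = pH 7.4 Tris-HCl (50 mM) with ovalbumin, ATP-MgCl2, DTT | incubation = 30 min preincubation with enzyme, 25 min cleavage at room temperature | detection = AMC fluorescence 355/460 nm | read-out basis = percent inhibition | controls = no-proteasome and no-compound wells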
SUMO Mot1 rescue – blocks SUMOylation pathway, rescuing yeast Mot1-301 growth; S. cerevisiae Mot1-301 growth rescue, ATP luminescence, 38.5C; percent above DMSO median, 100 means doubled; growth rescue, % at 18.8 µM; hit rate 1% among 320,000; AID 2716;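 active = every valid replicate shows activation above 250% relative to neutral control wells; inactive = the rest, any valid replicate at or below 250%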;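 also: OY570 slx delta 5 strain wells were the positive control but not used for scaling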
Efflux pump mplx – blocks antifungal efflux pumps in multiplex yeast assay. S. cerevisiae Candida pump triplex, Nile Red efflux. AID 485275. hit rate 0.44% among 330,000. inhibition, % at 10 µM;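 active = plate passing quality check with inhibition over a set limit, or well fluorescence over plate mean plus 4 SD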;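 also: Nile Red retained in pooled yeast measured as flow cytometry median fluorescence; 0% = buffer negative control and 100% = Enniatin B positive control; higher means more Nile Red kept so more efflux inhibition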
cardiac RTF act – cardiac RTF calcium sensitization | P19429+P45379 | IANBD-labeled TnC RTF fluorescence at EC20 calcium; 0% EC20 calcium, 100% full calcium | activation, % at 7.2 µM | hit rate 0.24% among 340,000 | AID 493008;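 active = activation above the mean over all tested compounds plus 3 SD, cut at about 30% in these data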;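 also: rise in fluorescence read as greater calcium sensitivity of cardiac thin filaments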
ARNT TACC3 PPI – ARNT/TACC3 interaction disruption. Q9Y6A5. AlphaScreen His-ARNT PAS-B/GST-TACC3 binding, luminescence; TACC3 fragment carries E629A point mutation. inhibition, % at 9.99 µM. hit rate 0.66% among 390,000;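 active = mean inhibition of replicates at least 50% and at least half of replicates each reaching 50%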;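 also: 0% = complete ARNT plus TACC3 wells and 100% = ARNT alone without TACC3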
RTF Ca sens inh – cardiac RTF calcium desensitization. P19429+P45379. hit rate 0.12% among 340,000. inhibition, % at 7.15 µM. IANBD-labeled cardiac RTF, Ca2+ fluorescence. AID 493244;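 active = inhibition above the mean inhibition of all tested compounds plus 3 SD, cut at about 17% in these data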;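 also: assay run at fixed EC70 calcium of 1.6 mM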
Starred values were filed as active, the others as inactive; i = inactive; . = no result given; + = active, no number. The list is not random: actives were taken first. Their share in the collection is about 2.1%.

SMILES	UCH37 DUB inh	SUMO Mot1 rescue	Efflux pump mplx	cardiac RTF act	ARNT TACC3 PPI	RTF Ca sens inh
Cc1cc(NN=Cc2ccc(O)c(C)c2O)nc(-c2ccccc2O)n1	-2.4	.	.	.	.	.
COc1cccc(-c2nnc(N(C)C(=O)C3CCOC3)s2)c1 (stereo not drawn)	-1.1	344.3*	0.1	-3.7	19.2	-8.1
CNC(=S)N(CCc1c(C)[nH]c2ccc(F)cc12)Cc1cccnc1	0.6	354.3*	-0.5	-5.5	4.4	-4.0
COc1cc(C=NNC(=O)c2cccc(C)c2)ccc1OCC(=O)Nc1ccccc1	3.9	.	.	.	.	.
C/C(=N/NC(=O)c1ccc(C(C)(C)C)cc1)c1ccccn1	.	1.8	-0.1	9.7	65.3*	-1.9
COc1ccc(CC(=O)O/N=C(\N)c2ccc(Br)cc2)cc1OC	.	18.5	0.1	4.6	-19.1	-2.5
COc1ccccc1NC(=O)c1cc2c(CO)cnc(C)c2oc1=Nc1cc(OC)c(OC)c(OC)c1	4.5	-19.3	-0.2	-7.7	-9.9	-14.7
O=C(Oc1c(CN2CCOCC2)cc(Cl)c2cccnc12)c1ccccc1Cl	5.2	2.0	0.0	-2.5	70.8*	1.2
CC(C)c1ccc(S(=O)(=O)/N=C2\C=C(NS(=O)(=O)c3ccccc3)C(=O)c3ccccc32)cc1	9.1	-26.4	0.1	4.6	46.6*	-21.9
Nc1nonc1-n1nnc(C(=O)NN=Cc2cc(Cl)ccc2O)c1CN1CCCCCC1	3.4	.	.	.	.	.
O=C(NN=Cc1ccc(OC(F)F)cc1)c1ccc(Br)cc1	0.6	.	.	.	.	.
O=C(NN=Cc1ccc([N+](=O)[O-])o1)c1cn2ccc3ccccc3c2n1	2.4	.	.	.	.	.
NS(=O)(=O)c1ccc(NC(=S)NC2CC2)cc1	3.0	691.4*	-0.2	-2.5	-2.7	-2.7
N#C/C(=C\c1ccc(O)cc1)c1nc2ccccc2o1	9.4	6.1	0.3	0.4	6.8	-2.3
COc1ccc(C(NC(C)=O)c2ccc3cccnc3c2O)c(OC)c1 (stereo not drawn)	3.6	96.0	0.1	0.6	63.7*	-3.1
CCOC(=O)N1CCN(Cc2ccc(O)c3ncccc23)CC1	2.0	273.5	-0.1	.	.	.
COc1ccc(CCNC(=O)C(=O)NCC2OCCN2S(=O)(=O)c2ccc(OC)cc2)cc1 (stereo not drawn)	5.7	-2.7	-0.3	4.8	1.0	-6.6
CC1CCN(c2ccc3c(c2)S(=O)(=O)c2cccc(C(=O)NC4CCCCC4)c2C3=O)CC1	0.0	1.4	0.1	33.0*	-1.6	-15.3
CC(CC1CC2=C(CC1(C)C)C(C)(C)CCC2)=NNC(N)=S (stereo not drawn)	4.1	.	.	.	.	.
Cc1ccc2c(c1)[C@H]1[C@H](CO2)[C@H](c2ccccc2)[C@]2(C)C(=O)Nc3ccc(Cl)cc3C(=O)N12	2.6	191.5	0.0	-0.2	-0.7	-1.4
COc1ccc(C(=O)N/N=C/c2sc3ccccc3c2O)cc1	.	-8.6	-0.1	32.2*	78.4*	-26.2
CCOCCCNS(=O)(=O)c1cc(Br)cc2c1N(C(=O)C1CC1)CC2	1.2	-6.8	-0.2	9.1	1.3	-8.6
C/C(=N\NC(=S)Nc1c(C)cccc1C)c1cc2ccccc2o1	.	321.9*	0.6	-3.2	.	-5.8
CN(C)CCN(C(=O)c1ccc2c(c1)OCCO2)c1nc2ccc(Cl)cc2s1	4.3	1.3	-0.1	-3.4	46.2*	7.4
COc1ccccc1NC(=O)c1cc(Cl)ccc1NC(=O)c1ccco1	-54.8	-0.8	0.0	9.2	-2.0	-10.6
SMILES	UCH37 DUB inh	SUMO Mot1 rescue	Efflux pump mplx	cardiac RTF act	ARNT TACC3 PPI	RTF Ca sens inh
C[C@@]12C(=O)Nc3cc(F)ccc3C(=O)N1[C@H]1c3cc(Br)ccc3OC[C@@H]1[C@@H]2c1ccccc1	6.6	301.6	0.1	2.8	-12.9	6.4
O=C(C1CCCO1)N(c1cccc(Cl)c1)C1C=CS(=O)(=O)C1 (stereo not drawn)	1.2	73.3	0.1	9.2	11.3	4.4
Cc1cc([N+](=O)[O-])cc(/C=N\NC(=O)C2COc3ccccc3O2)c1O (stereo not drawn)	.	-16.0	0.0	3.8	43.2*	-4.9
COc1ccc(NC(=O)COc2cccc3c2OC(C)(C)C3)cc1OC	1.8	-11.2	0.0	7.1	12.6	-8.1
COc1ccc(CN2C(=O)c3cccnc3C2=O)cc1S(=O)(=O)NCc1ccccc1	1.2	-0.4	-0.2	-3.3	47.9*	-9.3
O=C(c1ccc(O)cc1)c1ccc(O)cc1O	15.9	83.5	0.0	-0.5	2.3	2.8
O=C(NCCCn1ccnc1)/C(=C\c1ccco1)NC(=O)c1ccco1	4.7	7.8	0.0	-5.9	57.4*	6.2
COc1ccccc1C=NNC(=O)C(=O)NCc1cccnc1	4.5	.	.	.	.	.
COc1ccc(NC(=O)CCCN2C(=O)C(c3ccccc3)Oc3cccnc32)c(OC)c1 (stereo not drawn)	1.7	339.0*	-0.1	-6.5	-1.8	-2.0
CSc1ccc(C=NS(=O)(=O)c2ccccc2)cc1	5.2	.	.	.	.	.
C=CCNC(=O)CC(=O)NN=Cc1cccs1	1.5	.	.	.	.	.
Nc1nnnn1/N=C/c1cc(Cl)cc(Cl)c1O	.	34.3	0.0	32.1*	-2.0	-44.8
Cc1c(C(C)(C)C)sc(=NS(=O)(=O)c2ccccc2)n1C	0.2	.	.	.	.	.
Cc1cccc(NC(=O)/C(C#N)=C/c2cccc([N+](=O)[O-])c2)n1	2.3	483.2*	0.4	1.3	-2.8	1.6
COc1ccc(C(=O)NC(=S)NNC(=O)c2cnccn2)cc1	8.6	35.5	-0.1	5.4	59.0*	0.8
COc1ccc(C2N(c3ccc(Cl)cc3)C(=O)C3CCCN32)cc1 (stereo not drawn)	1.3	-6.9	-0.1	-5.8	29.7*	1.6
CCS(=O)(=O)N1CCN(S(=O)(=O)c2ccc(S(=O)(=O)NC3CC3)cc2)CC1	3.2	-2.7	-0.1	-3.9	-20.2	0.7
O=Cc1cc(N=Nc2ccc(S(=O)(=O)O)cc2)ccc1O	21.3*	3.3	0.0	-0.4	2.4	-7.5
Cc1cc(Cl)ccc1NC(=O)CCC(=O)NN=Cc1cc([N+](=O)[O-])ccc1O	1.0	.	.	.	.	.
O=C(CSc1nnc(-c2c[nH]c3ccccc23)o1)NCC1CCCO1 (stereo not drawn)	0.4	285.5*	0.2	-2.5	-5.2	-4.1
CN(C)c1ccc(/C=C(/C#N)C(=O)NCc2ccccc2)o1	8.9	-3.0	0.0	69.5*	-4.2	-97.8
Cc1ccc(C=Nn2c(C3CCCCC3)n[nH]c2=S)o1	7.0	.	.	.	.	.
COc1cc(/C=C(\C#N)c2nc3ccccc3o2)ccc1O	8.3	-21.9	0.4	50.4*	5.8	-78.0
Cc1ccc(/C=C2/NC(=O)N(Cc3ccccc3F)C2=O)s1	2.9	-16.1	-0.3	34.5*	7.1	-72.1
CC(NC(=O)NCCCn1ccnc1)(C(F)(F)F)C(F)(F)F	0.8	-7.5	-0.1	0.5	5.8	-1.4
S=C(Nc1ccc2nccnc2c1)N1CCOCC1	-2.5	-9.7	-0.1	-6.6	45.7*	1.8
COc1cccc(-c2c(C(=O)N/N=C(\C)c3ccco3)nnn2-c2nonc2N)c1	.	6.3	0.5	-10.3	-1.6	-2.8
Cc1c(C)n(-c2ccccc2)c2ncnc(NCCCN(C)C)c12	0.2	-0.2	0.1	-4.5	-0.7	6.0
CCCC(O)(c1ccc(Cl)cc1)C(CN1CCOCC1)c1ccccc1 (stereo not drawn)	7.7	.	-0.1	-5.2	45.7*	0.5
O=C(C1CCN(S(=O)(=O)c2cnc[nH]2)CC1)N(CCc1ccccc1)Cc1ccccc1	3.5	416.5*	-0.1	-1.6	-3.2	-3.5
